Source: ChEMBL document CHEMBL5046294, “Rational Design, Chemical Syntheses, and Biological Evaluations of Peripherally Selective Mu Opioid Receptor Ligands as Potential Opioid Induced Constipation Treatment” (J Med Chem, 2022)

Assays:
Format in all cases: functional
[1] = test system: Mus musculus; experiment: Gastroprokinetic activity in Swiss Webster mouse assessed as stimulation of gastrointestinal motility by measuring time required to defecation of red fecal pellet at 10 mg/kg, sc incubated for 20 mins by carmine red dye assay
Summary of the method: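 Male Swiss Webster mice (5–8 weeks, 25–35 g), singly caged, 5–6 per group. Compound or vehicle was given s.c. 5 min before morphine 10 mg/kg (or vehicle). 20 min after morphine, mice received 0.2 mL of 6% carmine red dye in 0.5% carboxymethyl cellulose orally, set as time 0. Latency to the first red fecal pellet was measured, with a 6 h cut-off. One-way ANOVA followed by Dunnett test.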

[2] = test system: Mus musculus; experiment: Gastroprokinetic activity in Swiss Webster mouse assessed as stimulation of gastrointestinal motility by measuring time required to defecation of red fecal pellet at 10 mg/kg, po incubated for 20 mins by carmine red dye assay
Summary of the method: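 Male Swiss Webster mice (5–8 weeks, 25–35 g), singly caged, 5–6 per group. Compound or vehicle was given by oral gavage 5 min before s.c. morphine (10 or 5 mg/kg) or vehicle. Oral vehicle was also given to naïve and morphine groups. 20 min after morphine, mice received 0.2 mL of 6% carmine red in 0.5% CMC p.o. (time 0). Time to the first red pellet was recorded, with a 6 h cut-off. One-way ANOVA with Dunnett test.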

[3] = test system: Mus musculus; experiment: Gastroprokinetic activity in Swiss Webster mouse assessed as stimulation of gastrointestinal motility by measuring time required to defecation of red fecal pellet at 5 mg/kg, po incubated for 20 mins by carmine red dye assay
Summary of the method: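 Male Swiss Webster mice, 5–6 per group, housed singly. Compound or vehicle given s.c. or by oral gavage 5 min before morphine (10 or 5 mg/kg) or vehicle. 20 min after morphine, 0.2 mL of 6% carmine red in 0.5% CMC given orally (time 0). Time to first red pellet recorded, 6-h cutoff. Dunnett-corrected one-way ANOVA.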

CN1CC[C@]23c4c5ccc(O)c4O[C@H]2[C@@H](O)C=C[C@H]3[C@H]1C5 [MORPHINE]
Time [1]: 124 min
Time [2]: 115 min
Time [3]: 105 min
